Tests used:
[1] = biological target: 5-hydroxytryptamine receptor 2B (Homo sapiens, UniProt P41595); experiment: Displacement of [3H]LSD from 5-HT2B after 1.5 hrs by liquid scintillation counting
[2] = Displacement of [3H]MK801 from PCP binding site of NMDA receptor at 10 uM after 1.5 hrs by liquid scintillation counting
[3] = biological target: Sigma non-opioid intracellular receptor 1 (Rattus norvegicus, UniProt Q9R0C9); experiment: Displacement of [3H](+)-pentazocine from sigma 1 receptor in rat brain homogenate after 2.5 hrs by liquid scintillation counting; format: tissue-based
Chain of Sigma non-opioid intracellular receptor 1 (Q9R0C9 whole entry): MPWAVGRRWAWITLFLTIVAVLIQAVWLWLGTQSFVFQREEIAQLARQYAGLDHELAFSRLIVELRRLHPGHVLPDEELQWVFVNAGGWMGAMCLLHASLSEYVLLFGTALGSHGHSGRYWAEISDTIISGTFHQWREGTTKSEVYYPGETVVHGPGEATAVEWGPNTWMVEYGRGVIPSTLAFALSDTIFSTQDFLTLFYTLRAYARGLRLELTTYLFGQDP
In short: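 σ1 affinity by competition with [³H](+)-pentazocine in rat brain homogenate, following a modification of the Kovacs and Larson protocol. Ki determinations were run by the NIMH Psychoactive Drug Screening Program. Values are mean ± SEM from triplicate assays.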

D(2) dopamine receptor [4] = biological target: T1, D(2) dopamine receptor (Homo sapiens, UniProt P14416); experiment: Displacement of [3H]N-methylspiperone from D2 after 1.5 hrs by liquid scintillation counting
T1 sequence (P14416 whole entry): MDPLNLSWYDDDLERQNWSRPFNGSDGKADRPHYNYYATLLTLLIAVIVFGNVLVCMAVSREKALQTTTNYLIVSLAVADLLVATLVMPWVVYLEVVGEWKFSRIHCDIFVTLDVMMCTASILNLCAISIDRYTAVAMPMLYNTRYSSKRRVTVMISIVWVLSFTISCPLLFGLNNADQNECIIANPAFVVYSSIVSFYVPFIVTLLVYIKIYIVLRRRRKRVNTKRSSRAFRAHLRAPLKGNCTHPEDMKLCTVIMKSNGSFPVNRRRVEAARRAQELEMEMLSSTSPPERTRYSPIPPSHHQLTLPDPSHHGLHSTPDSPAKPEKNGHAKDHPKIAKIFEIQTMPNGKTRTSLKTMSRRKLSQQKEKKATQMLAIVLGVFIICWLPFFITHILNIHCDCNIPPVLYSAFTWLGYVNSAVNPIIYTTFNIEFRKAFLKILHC

[5] = Displacement of [3H]DTG from sigma 2 receptor in rat PC12 cells after 2 hrs by liquid scintillation counting; format: cell-based; conditions: pc-12
In short: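 σ2 affinity by competition with [³H]DTG in a PC12 cell preparation, following a modified Kovacs and Larson protocol. Ki determinations were run by the NIMH PDSP. Values are mean ± SEM of triplicate assays.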

PC-12 = experiment: Selectivity ratio of Ki for sigma 2 receptor in rat PC12 cells to Ki for sigma 1 receptor in rat brain homogenates; format: cell-based
In short: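 Competition binding, done by the NIMH Psychoactive Drug Screening Program. σ1 Ki came from displacement of [³H](+)-pentazocine in rat brain homogenate, and σ2 Ki from displacement of [³H]DTG in a PC12 cell preparation. Ki values were mean with SEM from triplicate assays. The ratio is σ2 Ki divided by σ1 Ki.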

D(2) dopamine receptor [6] = biological target: T1, D(2) dopamine receptor; experiment: Displacement of [3H]N-methylspiperone from D2 at 10 uM after 1.5 hrs by liquid scintillation counting

Chain of 5-hydroxytryptamine receptor 2B (P41595 whole entry): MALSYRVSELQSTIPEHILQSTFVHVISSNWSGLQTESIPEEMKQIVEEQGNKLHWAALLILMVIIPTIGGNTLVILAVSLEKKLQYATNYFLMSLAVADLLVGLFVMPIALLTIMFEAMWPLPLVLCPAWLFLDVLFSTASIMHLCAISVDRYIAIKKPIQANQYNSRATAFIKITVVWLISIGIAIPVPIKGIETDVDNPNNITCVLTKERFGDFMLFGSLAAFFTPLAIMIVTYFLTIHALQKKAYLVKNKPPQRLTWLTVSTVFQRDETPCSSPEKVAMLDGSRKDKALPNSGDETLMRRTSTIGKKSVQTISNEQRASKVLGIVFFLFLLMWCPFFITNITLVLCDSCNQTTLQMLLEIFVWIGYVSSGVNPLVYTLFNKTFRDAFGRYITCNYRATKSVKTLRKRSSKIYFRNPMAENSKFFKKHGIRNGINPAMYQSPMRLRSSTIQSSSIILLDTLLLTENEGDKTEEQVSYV

SMILES | Ki [1] [nM] | inhibition [2] [%] | Ki [3] [nM] | Ki (D(2) dopamine receptor [4]) [nM] | Ki [5] [nM] | Ratio Ki (PC-12) | inhibition (D(2) dopamine receptor [6]) [%]
COc1ccccc1CCCN1CCN(Cc2cc3ccccc3o2)CC1 | 628 | < 50 | 8.3 | 5870 | 53 | 6 | 
c1ccc(CCN2CCN(Cc3cc4ccccc4o3)CC2)cc1 | 310 | < 50 | 7.3 |  | 131 | 18 | < 50
c1ccc(CCCCN2CCN(Cc3cc4ccccc4o3)CC2)cc1 | 275 | < 50 | 4.2 | 89 | 18 | 4 | 
COc1cccc(CCN2CCN(Cc3cc4ccccc4o3)CC2)c1 | 290 | < 50 | 13 |  | 14 | 1 | < 50
COc1cccc(CCCCN2CCN(Cc3cc4ccccc4o3)CC2)c1 | 343 | < 50 | 7.6 | 484 | 211 | 28 | 
COc1ccc(CCCCN2CCN(Cc3cc4ccccc4o3)CC2)cc1 | 352 | < 50 | 13 | 5790 | 87 | 7 | 
c1ccc(CCCN2CCN(Cc3cc4ccccc4o3)CC2)cc1 | 147 | < 50 | 5.7 | 1020 | 18 | 3 | 
COc1ccccc1CCCCN1CCN(Cc2cc3ccccc3o2)CC1 | 332 | < 50 | 16 | 432 | 130 | 8 | 
COc1ccccc1CCN1CCN(Cc2cc3ccccc3o2)CC1 | 120 | < 50 | 17 | 1650 | 81 | 5 | 
COc1ccc(CCCN2CCN(Cc3cc4ccccc4o3)CC2)cc1 | 155 | < 50 | 3.1 | > 10000 | 138 | 45 | < 50
COc1ccc(CCN2CCN(Cc3cc4ccccc4o3)CC2)cc1 | 463 | < 50 | 9.4 |  | 101 | 11 | < 50
COc1cccc(CCCN2CCN(Cc3cc4ccccc4o3)CC2)c1 | 243 | < 50 | 5.7 | 556 | 40 | 7 | 

Source: ChEMBL document CHEMBL1833923, “Effects of linker elongation in a series of N-(2-benzofuranylmethyl)-N'-(methoxyphenylalkyl)piperazine σ₁ receptor ligands” (Bioorg Med Chem Lett, 2011)
